Screening data from PubChem BioAssay.
Compounds with a hit are over-represented: about 4% of the library has one in this group of screens.
FN deposition inh: fibronectin deposition inhibition; AH1F fibroblasts, Alexa488-fibronectin deposition fluorescence, overnight; inhibition, % at 12.6 µM; 350,000 compounds, 0.086% hits; AID 743247;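 active means mean inhibition across replicates of 30% or more, regardless of how many single replicates reach that level; inconclusive means mean under 30% yet at least half of replicates reach 30%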;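 further: positive control wells lacked labelled fibronectin entirely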
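Material: AH1F fibroblasts assembling fluorescent fibronectin matrix; amount: 10000 AH1F cells/well; medium: DMEM, 2% serum; reagent: Alexa488-fibronectin, 24 nM final in well; dosing: single compound dose, delivered by pin transfer; incubation: 1 h adhesion, overnight exposure; detection: fluorescence after three HBSS washes, excitation 485 nm, emission 525 nm; measure: fibronectin deposition inhibition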
SIRT5 inh: inhibitors of human sirtuin-5 desuccinylase; Purified SirT5, succinyl-peptide AMC, trypsin-coupled fluorescence; inhibition, % at 15 µM; 330,000 compounds, 1.1% hits; in the data active means inhibition above about 15%; inconclusive means no clear call, values can overlap the other calls
E-selectin induc: induces E-selectin expression in human endothelial cells. P16581. HUVEC E-selectin immunofluorescence imaging; normalized: neutral wells 0, TNF-alpha wells 100. activation, % at 7.58 µM. 260,000 compounds, 0.37% hits. AID 686992;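 active means mean E-selectin-positive cell signal at least 10% of the positive control, reached in at least 60% of replicates, without over 20% cell loss; inconclusive means no rule given, readout overlaps actives, possibly toxicity-flagged; inactive means the rest, including those meeting only one limit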
Target sequence (P16581 whole entry, looked up): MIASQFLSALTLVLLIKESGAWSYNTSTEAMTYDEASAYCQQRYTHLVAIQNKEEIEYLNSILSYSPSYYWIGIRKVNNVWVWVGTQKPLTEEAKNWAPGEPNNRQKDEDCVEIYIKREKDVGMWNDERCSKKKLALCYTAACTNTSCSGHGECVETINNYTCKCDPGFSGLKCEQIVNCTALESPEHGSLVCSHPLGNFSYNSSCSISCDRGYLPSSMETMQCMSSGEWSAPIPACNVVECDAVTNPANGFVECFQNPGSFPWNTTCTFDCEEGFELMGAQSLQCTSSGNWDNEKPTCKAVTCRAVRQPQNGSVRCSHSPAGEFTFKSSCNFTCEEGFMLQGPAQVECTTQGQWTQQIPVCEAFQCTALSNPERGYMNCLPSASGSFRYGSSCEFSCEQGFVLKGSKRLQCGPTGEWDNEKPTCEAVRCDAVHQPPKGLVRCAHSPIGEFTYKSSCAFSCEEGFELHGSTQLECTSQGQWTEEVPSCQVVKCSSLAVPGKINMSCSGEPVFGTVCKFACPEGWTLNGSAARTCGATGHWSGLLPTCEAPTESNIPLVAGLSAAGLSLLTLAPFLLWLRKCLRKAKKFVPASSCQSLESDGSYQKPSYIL
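Read-out: % PE-positive cells | Test system: HUVEC | Doses: One compound dose added by pin transfer | Buffer or medium: EGM-2 over gelatin coat | Signal: Immunofluorescence imaging | Benchmarks: TNF-alpha, DMSO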
C2C12 statin: protects C2C12 myotubes from simvastatin toxicity | ATP luminescence, 48 h; scaled: DMSO 0, geranylgeraniol control 100 | rescue of ATP level, % at 7.49 µM | 330,000 compounds, 0.78% hits | AID 602340;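 active means mean ATP rescue above about 67%, or every replicate alone reaching that limit, limit read from the data, passing the limit was not always enough; inconclusive means no clear call, values can overlap the other calls; inactive means mean under the limit and some replicate under it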;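 further: myotubes were challenged with 10 µM simvastatin during compound exposure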
FGF22 binding: shifts melting point of recombinant human FGF22 | recombinant FGF22 thermal shift, SYPRO orange fluorescence; percent of sucrose octasulfate shift, DMSO zero | AID 651658 | activity (Tm shift, normalised), % at 9.99 µM | Q9HCT0 | 340,000 compounds, 1.5% hits;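 active means mean Tm shift, scaled 0 neutral to 100 positive control, at about 1.3% or above, every replicate too, limit read from the data; inconclusive means no clear call, values can overlap the other calls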
rRNA inh HTS: inhibitors of bacterial rRNA selective over humanized ribosomes; 350,000 compounds, 1.6% hits; GFP signal change (wild-type ribosome), % (no concentration beside the values); E. coli WT GFP vs humanized-ribosome RFP mutants, fluorescence, 24 h; hits give low values; DMSO median 0, no signal -100; AID 720706;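 active means significant combined selectivity score with lowered wild-type GFP, culture density cut under 30%, mutant RFP and density less affected; inactive means any of these conditions unmet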
Active calls of the source: *; ? = inconclusive; nt = no result shown.

SMILES	FN deposition inh	SIRT5 inh	E-selectin induc	C2C12 statin	FGF22 binding	rRNA inh HTS
CCC(C)n1c(=S)[nH]c2c(sc3ccc([N+](=O)[O-])cc32)c1=O (configuration not stated)	7	6	1	nt	0	-32*
O=C(O)c1cccc(NC(=S)N/N=C/c2cccc(O)c2)c1	-12	-1	0	nt	nt	8
Cc1onc(-c2c(F)cccc2Cl)c1C(=O)Nc1ccccc1N1CCOCC1	-2	3	0	16	0	-28*
O=C(COC(=O)c1ccc(Cl)c([N+](=O)[O-])c1)Nc1ccccc1OC(F)F	0	nt	1	nt	nt	nt
Nc1[nH]ncc1-c1ccccc1	7	0	nt	2	44*	-2
CCC/C(=C1/c2ccccc2C(=O)N1c1ccccc1)c1ccc2[nH]ccc2c1	16	nt	1	-9	0	-20
C[C@@H]1CN([C@H](C)CO)C(=O)Cc2cc(NC(=O)c3ccncc3)ccc2O[C@H]1CN(C)Cc1ccc(C(=O)O)cc1	nt	-3	nt	-9	0	0
Cc1noc(C)c1NC(=O)N(C)C[C@H]1OCCCC[C@@H](C)Oc2ccc(NC(=O)Nc3ccc4c(c3)OCO4)cc2C(=O)N([C@H](C)CO)C[C@@H]1C	nt	-3	0	12	0	4
C[C@@H]1CN([C@H](C)CO)S(=O)(=O)c2ccc(C#Cc3ccc(F)cc3)cc2O[C@@H]1CN(C)S(=O)(=O)c1ccc(F)cc1	-3	30*	0	8	0	7
C[C@@H]1CN([C@@H](C)CO)C(=O)c2c(c3ccccc3n2C)-c2ccccc2CO[C@H]1CN(C)Cc1ccncc1	3	-7	0	nt	0	1
O=C(O)CCCN1C(=O)/C(=C/C=C/c2ccco2)SC1=S	6	32*	0	nt	0	9
Cc1cccc(C(=O)CC(=O)c2cc(Cl)ccc2O)c1	nt	nt	nt	-27	nt	nt
O=C(Nc1ccc2nn(-c3ccccc3)nc2c1)c1cccnc1	nt	nt	nt	130*	nt	nt
C[C@@H]1CCCCO[C@@H](CN(C)C(=O)Nc2ccc3c(c2)OCO3)[C@H](C)CN([C@H](C)CO)C(=O)c2cc(NC(=O)Nc3ccc(F)cc3)ccc2O1	nt	8	0	nt	-1	5
O=C(CCN1CCCCC1)NCC[C@@H]1CC[C@H](NC(=O)C2CCCC2)[C@H](CO)O1	nt	-1	0	2	0	2
COc1ccc2c3c([nH]c2c1)[C@@H](CO)N(C(=O)C1CCCCC1)CC31CCN(C)CC1	nt	nt	nt	nt	nt	2
O=C(OCc1cc([N+](=O)[O-])cc2c1OCOC2)c1cccnc1SC(F)F	21	0	0	nt	0	2
O=C(c1ccc(Cl)cc1)N1CCN(c2ccnc3cc(Cl)ccc23)CC1	nt	7	nt	nt	0	-29*
NCCCCc1ccc2ccc3cccc4ccc1c2c34	-6	-4	-1	-6	0	-19*
CCOc1cc(/C=C(\CC(=O)O)c2nc3ccccc3s2)ccc1OCC(=O)Nc1cccc(C(F)(F)F)c1	3	4	0	6	0	-12
Cc1ccc(NC(=O)COCC(=O)Nc2ccc(F)cc2)cc1	7	24*	0	-3	1	2
Cc1cc(C)cc(NC(=O)c2ccc(CSc3nnc(C)s3)cc2)c1	nt	nt	nt	122*	nt	nt
COc1ccc(OC)c(C(=O)Nc2ccc3[nH]ccc3c2)c1	-3	2	8	nt	0	-23*
C[C@@H]1CN([C@@H](C)CO)C(=O)c2cc(NC(=O)Nc3ccc(C(F)(F)F)cc3)ccc2O[C@H]1CN(C)C(=O)Nc1ccccc1	nt	6	0	3	0	-1
O=C(NCc1ccccc1)c1ncn(Cc2ccccc2)c1C(=O)NCc1ccccc1	0	nt	19	8	0	-12
SMILES	FN deposition inh	SIRT5 inh	E-selectin induc	C2C12 statin	FGF22 binding	rRNA inh HTS
O=C(/C=C/c1ccc(Cl)cc1Cl)Nc1cccc(S(=O)(=O)NC2=NCCC2)c1	33*	-1	-1	nt	0	-35
CN=c1scc(-c2ccc(F)cc2)n1/N=C/c1ccc(O)c(O)c1	-2	0	nt	nt	0	-41*
NC(=O)COC(=O)/C=C/c1cccc(Br)c1	1	0	1	nt	43*	8
O=C(Nc1ccccc1C(=O)O)c1ccc2c(c1)C(=O)N(c1cccc([N+](=O)[O-])c1)C2=O	-2	18*	0	-13	0	19
Cc1cccc(C)c1NC(=O)Nc1ccc(S(N)(=O)=O)cc1	-1	-2	0	10	0	3
CC(=O)N(C)C[C@@H]1Oc2ncc(-c3ccc(C(=O)N(C)C)cc3)cc2C(=O)N([C@H](C)CO)C[C@H]1C	nt	0	0	-3	0	5
CO[C@@H]1CN(C)C(=O)c2ccc(NC(=O)NC(C)C)cc2OC[C@H](C)N(C(=O)C2CCC2)C[C@H]1C	-5	1	0	8	0	0
O=C(C[C@H]1C=C[C@@H](NC(=O)Nc2ccccc2F)[C@@H](CO)O1)NCc1ccccc1	nt	-1	0	nt	nt	-3
O=C(N[C@@H]1CC[C@@H](CCn2cc(-c3ccc(F)cc3)nn2)O[C@@H]1CO)c1cnccn1	nt	15*	0	6	0	0
COC(=O)c1ccc2nc(-c3ccccc3)c(Cc3ccc(C)cc3)n2c1	-8	-6	0	nt	-1	-27*
COc1cc(/C=C/C(=O)OCC(=O)NC(C)c2ccccc2)cc(OC)c1OC (configuration not stated)	nt	nt	0	2	0	-13*
CCCCCC(=O)NNC(=S)NC(=O)c1cccc([N+](=O)[O-])c1	7	nt	nt	nt	nt	nt
Cc1ccc(S(=O)(=O)Nc2ccc3c(c2)C(=O)N([C@H](C)CO)C[C@H](C)[C@@H](CN(C)C)O3)cc1	-2	-4	0	4	0	-1
CO[C@@H]1CN(C)C(=O)c2cc(NC(C)=O)ccc2OC[C@@H](C)N(CC2CCCCC2)C[C@@H]1C	4	nt	0	3	nt	6
Cc1cc(C)c(S(=O)(=O)/N=C2/C=C(Sc3ncn[nH]3)C(=O)c3ccccc32)cc1C	39*	nt	nt	nt	nt	nt
COc1ccc(N2CCN(C(=O)C3Cc4ccccc4CN3C(=O)c3ccco3)CC2)cc1 (configuration not stated)	-6	-2	0	9	0	nt
